A short description of data set [1]: Cmax in Wistar-Hannover rat plasma at 4 mg/kg, po and measured up to 24 hrs by LC/MS-MS analysis. Also on record: route oral, dose 4 mg/kg, time <=24. It counts as ADME, organism-based.
Data set [2] is described as follows: Ratio of drug uptake in Wistar-Hannover rat unbound liver to plasma concentration at 30 mg/kg, po after 6 hrs by LC/MS-MS analysis. The following applies: other tissue. In kind it is ADME, organism-based. A digest of the protocol: (§1)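 Male Wistar-Hannover rats (n = 2 or 3) dosed orally as a suspension in 0.5% methyl cellulose with 0.1% Tween 80. Plasma and liver sampled 6 h post-dose. Kp is total liver/plasma; Kpu,u uses unbound fractions from equilibrium dialysis of plasma and liver.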

Data set [3] is described as follows: Ratio of drug uptake in Wistar-Hannover rat liver to plasma at 30 mg/kg, po after 6 hrs by LC/MS-MS analysis. It counts as ADME, organism-based. The settings on record: liver and plasma. A digest of the protocol: as §1
In data set [4] the target is T1, OATP1B1 (Homo sapiens, UniProt Q9Y6L6).
T1 sequence (Q9Y6L6 whole entry): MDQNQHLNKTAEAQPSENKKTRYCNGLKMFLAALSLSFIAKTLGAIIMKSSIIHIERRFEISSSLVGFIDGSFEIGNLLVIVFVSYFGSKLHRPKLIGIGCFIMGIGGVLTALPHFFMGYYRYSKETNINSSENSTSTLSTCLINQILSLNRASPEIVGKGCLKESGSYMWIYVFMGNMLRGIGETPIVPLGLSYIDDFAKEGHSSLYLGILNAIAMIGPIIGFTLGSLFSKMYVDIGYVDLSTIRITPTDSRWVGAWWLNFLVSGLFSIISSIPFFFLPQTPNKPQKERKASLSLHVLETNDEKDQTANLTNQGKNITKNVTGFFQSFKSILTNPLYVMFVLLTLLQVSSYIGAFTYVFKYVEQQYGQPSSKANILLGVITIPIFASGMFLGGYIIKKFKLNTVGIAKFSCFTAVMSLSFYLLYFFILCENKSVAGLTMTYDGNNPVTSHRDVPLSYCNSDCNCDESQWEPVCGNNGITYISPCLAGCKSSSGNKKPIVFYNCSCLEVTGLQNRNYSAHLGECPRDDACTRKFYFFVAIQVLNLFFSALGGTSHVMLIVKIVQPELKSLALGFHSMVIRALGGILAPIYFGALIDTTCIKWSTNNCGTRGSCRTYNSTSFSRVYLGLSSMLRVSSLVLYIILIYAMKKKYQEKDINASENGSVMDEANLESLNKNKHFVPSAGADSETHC
Briefly: Substrate activity at human OATP1B1 stably expressed in HEK293 cells assessed as ratio of total to passive cellular uptake at 1 uM incubated for 5 mins by LC/MS-MS analysis. In kind it is ADME, cell-based. The settings on record: HEK293 cells stably expressing human OATP1B1. In short, it runs like this:
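Transfected versus parental HEK293 cells exposed at 1 µM for 5 min at 37 °C. Ratio is total (transfected) over passive (parental) uptake; >2 denotes substrate.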

For data set [5], the target named is T2, OATP1B3 (Homo sapiens, UniProt Q9NPD5).
T2 sequence (Q9NPD5 whole entry): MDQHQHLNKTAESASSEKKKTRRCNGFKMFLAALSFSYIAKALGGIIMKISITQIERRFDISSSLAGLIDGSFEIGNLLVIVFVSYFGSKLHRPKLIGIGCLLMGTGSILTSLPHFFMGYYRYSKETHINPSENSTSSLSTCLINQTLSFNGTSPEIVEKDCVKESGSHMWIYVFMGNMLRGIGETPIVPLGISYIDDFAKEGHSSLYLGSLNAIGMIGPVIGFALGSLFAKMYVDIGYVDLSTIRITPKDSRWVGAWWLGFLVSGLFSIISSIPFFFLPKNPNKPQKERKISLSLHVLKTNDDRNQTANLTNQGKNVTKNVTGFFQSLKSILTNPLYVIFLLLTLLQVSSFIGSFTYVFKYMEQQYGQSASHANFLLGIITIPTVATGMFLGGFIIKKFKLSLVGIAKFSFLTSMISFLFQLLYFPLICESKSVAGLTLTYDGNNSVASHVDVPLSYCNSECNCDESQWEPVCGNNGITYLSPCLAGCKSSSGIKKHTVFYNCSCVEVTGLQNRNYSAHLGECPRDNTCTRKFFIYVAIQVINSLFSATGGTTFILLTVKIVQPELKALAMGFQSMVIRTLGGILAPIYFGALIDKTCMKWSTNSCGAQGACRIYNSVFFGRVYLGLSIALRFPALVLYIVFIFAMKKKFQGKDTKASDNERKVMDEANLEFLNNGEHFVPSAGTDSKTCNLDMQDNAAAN
Briefly: Substrate activity at human OATP1B3 stably expressed in HEK293 cells assessed as ratio of total to passive cellular uptake at 1 to 3 uM incubated for 0.5 to 4 mins by LC/MS-MS analysis. It counts as ADME, cell-based. The following applies: HEK293 cells stably expressing human OATP1B3, dose 1-3 µM, time 0.5-4 min. In short, it runs like this: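 Stably transfected HEK293 cells and wild-type parental cells, cultured to confluency in DMEM with 10% heat-inactivated FBS and 5 µg/mL blasticidin. Uptake at 1–3 µM in HBSS/20 mM HEPES pH 7.4, 37 °C, 0.5–4.0 min. Cells washed in ice-cold buffer, lysed in MeOH, quantified by LC-MS/MS and normalized to protein. Ratio is transfected/parental uptake; >2 denotes substrate.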

Data set [6] has as its target T3, Cytochrome P450 1A2 (Homo sapiens, UniProt P05177). The data set is described as follows: inhibition of CYP1A2 in human liver microsomes. It counts as ADME. For orientation: Liver microsomes are a subcellular fraction often used to study metabolism.
The nature of data set [7]: Fraction unbound in monkey liver by equilibrium dialysis method. The following applies: rhesus monkey. It counts as ADME, tissue-based, Macaca mulatta. In short, it runs like this:
(§2)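 Fraction unbound in plasma and liver tissue was determined by equilibrium dialysis.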
(Equilibrium dialysis compares concentrations on both sides of a semipermeable membrane.)

Data set [8] can be described thus: Drug uptake in human hepatocytes assessed as ratio of active uptake intrinsic clearance to passive diffusion clearance at 1 uM up to 15 mins by LC-MS/MS analysis. In kind it is ADME, cell-based, Hepatocyte. The following applies: 0.25 h.
Data set [9] has as its target Cytochrome P450 2D6 (Homo sapiens, UniProt P10635). The data set is described as follows: inhibition of CYP2D6 in human liver microsomes. In kind it is ADME.
A short description of data set [10]: Drug recovery in bile duct-cannulated Wistar-Hannover rat bile at 1 mg/kg, iv and measured up to 24 hrs by LC/MS-MS analysis. It counts as ADME, organism-based. The settings on record: read-out: Drug recovery. In short, it runs like this: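 Rats received a 1 mg/kg IV dose. Bile was pooled over 0–24 h and analysed for unchanged parent.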
Data set [11] in a line: Fraction unbound in monkey plasma by equilibrium dialysis method. In kind it is ADME, cell-free, Macaca mulatta. The settings on record: rhesus monkey. A digest of the protocol:
as §2

The target of data set [12] is UDP-glucuronosyltransferase 1A9 (Homo sapiens, UniProt O60656). The data set is described as follows: Inhibition of UGT1A9 in human liver microsomes incubated for 30 mins in presence of UDPGA by LC-MS/MS analysis. In kind it is ADME.
Sequence of UDP-glucuronosyltransferase 1A9 (O60656 whole entry): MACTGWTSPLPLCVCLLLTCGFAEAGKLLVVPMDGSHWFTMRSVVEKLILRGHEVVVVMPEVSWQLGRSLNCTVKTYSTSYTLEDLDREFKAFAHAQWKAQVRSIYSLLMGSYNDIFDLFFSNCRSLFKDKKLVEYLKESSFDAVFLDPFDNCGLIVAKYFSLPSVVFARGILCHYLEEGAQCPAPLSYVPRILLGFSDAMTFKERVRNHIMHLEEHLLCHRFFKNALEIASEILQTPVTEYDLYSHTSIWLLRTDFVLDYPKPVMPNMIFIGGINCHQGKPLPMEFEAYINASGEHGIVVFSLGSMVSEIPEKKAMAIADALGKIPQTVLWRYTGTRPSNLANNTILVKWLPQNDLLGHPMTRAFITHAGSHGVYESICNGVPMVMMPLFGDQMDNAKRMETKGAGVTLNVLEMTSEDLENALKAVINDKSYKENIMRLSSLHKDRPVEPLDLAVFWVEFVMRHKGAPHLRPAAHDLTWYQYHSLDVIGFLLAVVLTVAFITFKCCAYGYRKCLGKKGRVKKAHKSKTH
Data set [13] can be described thus: Toxicity in cynomolgus monkey assessed as reduction in platelet count at 3 to 10 mg/kg, po after 14 days. It counts as organism-based, Macaca fascicularis. The following applies: in vivo, 336 h, dose 3-10 mg/kg, time 14 day.
The nature of data set [14]: AUC (0 to 24 hrs) in cynomolgus monkey plasma at 1 mg/kg, iv and measured up to 72 hrs by LC/MS-MS analysis. Details: route intravenous, dose 1 mg/kg, time <=72; call rule not given here. In kind it is ADME, organism-based, Macaca fascicularis. In short, it runs like this: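 Cynomolgus monkeys received an IV solution of the tris salt in 2% N-methylpyrrolidone and 98% sulfobutylether-β-cyclodextrin (12.5%) in 50 mM TRIS buffer, pH 8.0. AUC0–24 came from plasma concentration–time data by the linear trapezoidal rule, averaged for n = 2.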

Data set [15] concerns the target T3, Cytochrome P450 1A2. The data set is described as follows: Activation of CYP1A2 in human hepatocytes at 0.5 to 200 uM. The following applies: dose 0.5-200 µM. In kind it is ADME, cell-based, Hepatocyte.
The target in data set [16] is Cytochrome P450 3A4 (Homo sapiens, UniProt P08684). The data set is described as follows: inhibition of CYP3A4 in human liver microsomes. In kind it is ADME.
Sequence of Cytochrome P450 3A4 (P08684 whole entry): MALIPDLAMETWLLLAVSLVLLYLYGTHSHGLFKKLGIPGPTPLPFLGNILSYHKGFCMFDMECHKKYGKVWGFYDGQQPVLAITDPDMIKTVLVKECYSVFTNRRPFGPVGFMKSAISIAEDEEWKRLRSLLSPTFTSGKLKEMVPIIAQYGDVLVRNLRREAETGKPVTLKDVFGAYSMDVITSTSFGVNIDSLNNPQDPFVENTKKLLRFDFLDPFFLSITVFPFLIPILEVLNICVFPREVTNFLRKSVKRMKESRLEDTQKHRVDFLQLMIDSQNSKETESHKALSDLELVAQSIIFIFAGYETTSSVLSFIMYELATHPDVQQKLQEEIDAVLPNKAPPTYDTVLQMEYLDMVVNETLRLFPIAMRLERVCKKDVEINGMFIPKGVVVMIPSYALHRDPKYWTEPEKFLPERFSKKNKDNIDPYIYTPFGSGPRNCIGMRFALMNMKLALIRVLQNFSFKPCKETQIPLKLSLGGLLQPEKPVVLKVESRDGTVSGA

T3 sequence (P05177 whole entry): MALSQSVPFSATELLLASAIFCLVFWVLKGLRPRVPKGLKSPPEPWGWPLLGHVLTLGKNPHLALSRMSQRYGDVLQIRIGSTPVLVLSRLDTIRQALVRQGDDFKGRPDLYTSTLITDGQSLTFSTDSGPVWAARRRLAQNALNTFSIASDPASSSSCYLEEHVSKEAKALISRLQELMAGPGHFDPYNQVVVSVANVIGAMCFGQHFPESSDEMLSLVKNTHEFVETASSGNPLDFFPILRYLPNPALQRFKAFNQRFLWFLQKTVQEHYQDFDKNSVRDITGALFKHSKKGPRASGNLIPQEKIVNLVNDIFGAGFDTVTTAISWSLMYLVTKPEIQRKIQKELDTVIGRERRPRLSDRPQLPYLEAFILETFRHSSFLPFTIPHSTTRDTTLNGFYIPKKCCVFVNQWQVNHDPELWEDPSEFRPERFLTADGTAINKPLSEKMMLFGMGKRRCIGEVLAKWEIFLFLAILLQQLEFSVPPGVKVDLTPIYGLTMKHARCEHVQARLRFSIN
Sequence of Cytochrome P450 2D6 (P10635 whole entry): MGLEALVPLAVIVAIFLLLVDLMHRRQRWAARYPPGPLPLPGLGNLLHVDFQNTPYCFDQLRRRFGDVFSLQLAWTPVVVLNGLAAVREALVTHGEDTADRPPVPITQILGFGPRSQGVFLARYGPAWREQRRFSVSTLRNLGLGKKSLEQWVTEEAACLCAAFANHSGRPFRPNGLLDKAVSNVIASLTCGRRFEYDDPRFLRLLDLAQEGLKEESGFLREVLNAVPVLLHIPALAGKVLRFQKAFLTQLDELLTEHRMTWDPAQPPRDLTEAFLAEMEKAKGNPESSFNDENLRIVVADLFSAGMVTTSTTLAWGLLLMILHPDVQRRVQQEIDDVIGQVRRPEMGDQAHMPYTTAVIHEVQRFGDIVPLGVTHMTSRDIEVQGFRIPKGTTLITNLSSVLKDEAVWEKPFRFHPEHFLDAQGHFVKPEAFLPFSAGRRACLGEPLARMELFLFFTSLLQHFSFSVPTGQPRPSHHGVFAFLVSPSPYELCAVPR

In general, Cmax refers to the peak of the concentration-time curve. The term Kp denotes tissue or fluid exposure divided by exposure in the circulation. In turn, `COc1cc(C(=O)N2CCC3(CC2)CC(=O)c2nn(C(C)(C)C)cc2O3)cc(-c2ccc(C(=O)O)cc2)n1` gave a Cmax in data set [1] of 53.9 ng/mL. In data set [2], the Ratio is 376. In addition, the Kp at 6 h in data set [3] worked out at 914. Besides, the uptake ratio at 5 min, 1 µM in [4] came out at 5.
One may read the IC50 as the concentration at which inhibition is half-maximal. What is called fraction unbound is free concentration divided by total concentration. The term AUC(0-t) denotes exposure summed from dosing to a finite time, without extrapolation to infinity. For `COc1cc(C(=O)N2CCC3(CC2)CC(=O)c2c(cnn2C(C)C)C3)cc(-c2ccc(C(=O)O)cc2)n1` [CLESACOSTAT], in data set [5], the uptake ratio at up to 3 µM was 2.5. The IC50 in [6] is more than 50 µM; in [9] it was more than 50 µM; in data set [12], more than 20 µM; in [16], more than 50 µM. Further, the fraction unbound was 0.15 in data set [7] and 0.00956 in [11]. Besides, in data set [8], the Ratio amounted to 8.7. Besides, the dose excreted at 24 h in data set [10] was 12%. The Activity result in data set [13] is recorded as “Non-Toxic”; in [15] it was “Not Active”. This molecule gave an AUC(0-t) in data set [14] of 14000 ng·h/mL.

These data come from ChEMBL document CHEMBL4665761, “Optimizing the Benefit/Risk of Acetyl-CoA Carboxylase Inhibitors through Liver Targeting” (J Med Chem, 2020).
